Experimental findings from ChEMBL document CHEMBL1150129, “Daucane phytoestrogens: a structure-activity study” (J Nat Prod, 2002) are described below.

Active and inactive are the calls of the source. The rule behind the calls is not given here.

The target in one test is T1, Estrogen receptor (Homo sapiens) (UniProt P03372).
T1 sequence (whole entry): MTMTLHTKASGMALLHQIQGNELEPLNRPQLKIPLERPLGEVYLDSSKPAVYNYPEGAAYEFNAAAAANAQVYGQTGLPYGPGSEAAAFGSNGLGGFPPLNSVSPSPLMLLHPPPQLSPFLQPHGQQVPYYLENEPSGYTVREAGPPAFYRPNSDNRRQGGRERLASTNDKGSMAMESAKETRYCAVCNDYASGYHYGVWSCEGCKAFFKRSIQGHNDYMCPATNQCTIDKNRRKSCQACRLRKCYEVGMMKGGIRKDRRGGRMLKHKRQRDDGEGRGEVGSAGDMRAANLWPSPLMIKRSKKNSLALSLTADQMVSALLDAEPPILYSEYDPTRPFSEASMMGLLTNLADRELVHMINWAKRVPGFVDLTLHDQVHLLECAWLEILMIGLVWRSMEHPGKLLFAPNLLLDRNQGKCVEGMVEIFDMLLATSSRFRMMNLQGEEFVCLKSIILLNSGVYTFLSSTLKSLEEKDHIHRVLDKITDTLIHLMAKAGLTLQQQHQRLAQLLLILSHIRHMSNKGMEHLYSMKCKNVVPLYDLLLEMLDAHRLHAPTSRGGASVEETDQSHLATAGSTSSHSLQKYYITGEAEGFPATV
Put plainly: Binding affinity to human ERalpha expressed in yeast relative to estradiol. Put shortly: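 Yeast (Saccharomyces cerevisiae) estrogen screen expressing human ERα with estrogen-responsive sequences driving lac-Z. Compound aliquots dried into wells before assay. β-Galactosidase activity read as chlorophenol red β-D-galactopyranoside hydrolysis, absorbance 540 nm.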
With `CC(=O)Oc1ccc(C(=O)O[C@H]2CC(C)=CC[C@@]3(C)CC[C@@](O)(C(C)C)[C@H]23)cc1`, the Activity came to 0.2%. On the same count and under the same terms, the result for `CC1=CC[C@@]2(C)CC[C@@](O)(C(C)C)[C@@H]2[C@@H](OC(=O)/C=C/c2ccc(O)c(O)c2)C1` reads “inactive”; that for `CC1=CC[C@@]2(C)CC[C@@](O)(C(C)C)[C@@H]2[C@@H](OC(=O)Cc2ccc(O)cc2)C1`, less than 0.0001%; that for `CC1=CC[C@@]2(C)CC[C@@](O)(C(C)C)[C@@H]2[C@@H](OC(=O)CCc2ccc(O)cc2)C1`, less than 0.0001%. Same read-out and setting: the result for `COc1cc(C(=O)O[C@H]2CC(C)=CC[C@@]3(C)CC[C@@](O)(C(C)C)[C@H]23)ccc1O` reads “inactive”; that for `COc1cc(CC(=O)O[C@H]2CC(C)=CC[C@@]3(C)CC[C@@](O)(C(C)C)[C@H]23)ccc1O`, “inactive”; that for `COc1ccc(C(=O)O[C@H]2CC(C)=CC[C@@]3(C)CC[C@@](O)(C(C)C)[C@H]23)cc1`, less than 0.0001%. On the same count and under the same terms, the result for `COc1cc(/C=C/C(=O)O[C@H]2CC(C)=CC[C@@]3(C)CC[C@@](O)(C(C)C)[C@H]23)cc(OC)c1O` reads “inactive”; that for `CC1=CC[C@@]2(C)CC[C@@](O)(C(C)C)[C@@H]2[C@@H](OC(=O)CCc2ccc(O)c(O)c2)C1`, “inactive”; that for `CC1=CC[C@@]2(C)CC[C@@](O)(C(C)C)[C@@H]2[C@@H](OC(=O)c2ccccc2)C1`, “inactive”.

For `COc1cc(/C=C/C(=O)O[C@H]2CC(C)=CC[C@@]3(C)CC[C@@](O)(C(C)C)[C@H]23)ccc1O`, the outcome was inactive. As to `CC1=CC[C@@]2(C)CC[C@@](O)(C(C)C)[C@@H]2[C@@H](OC(=O)/C=C/c2ccc(O)cc2)C1`, the Activity is less than 0.0001%. Still for that read-out and setting: with `COc1cc(C(=O)O[C@H]2CC(C)=CC[C@@]3(C)CC[C@@](O)(C(C)C)[C@H]23)cc(OC)c1OC` the entry was “inactive”; with `CC1=CC[C@@]2(C)CC[C@@](O)(C(C)C)[C@@H]2[C@@H](OC(=O)c2ccc(O)c(O)c2)C1`, less than 0.1%.

A further test deals with T1, Estrogen receptor (Homo sapiens). Kind of test: Displacement of [2,4,6,7-3H]estradiol from human recombinant ERalpha receptor. Summed up: (§1)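 Recombinant human ERα or ERβ (1.5 nM) with 15 nM [3H]-17β-estradiol and diluted compounds in pH 7.5 Tris buffer with 10% glycerol, 2 mM DTT, 1 mg/mL BSA; overnight at 4 °C. Bound ligand captured on hydroxylapatite, washed thrice (ERα: Tris/KCl/EDTA/EGTA; ERβ: Tris only), ethanol-extracted, radioactivity counted.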
For `CC(=O)Oc1ccc(C(=O)O[C@H]2CC(C)=CC[C@@]3(C)CC[C@@](O)(C(C)C)[C@H]23)cc1`, the Activity was less than 1%.

The target of the next test is Estrogen receptor beta (Homo sapiens) (UniProt Q92731). Kind of test: Displacement of [2,4,6,7-3H]estradiol from human recombinant ERbeta receptor. Put shortly: as §1
Estrogen receptor beta (Homo sapiens), sequence (Q92731 whole entry): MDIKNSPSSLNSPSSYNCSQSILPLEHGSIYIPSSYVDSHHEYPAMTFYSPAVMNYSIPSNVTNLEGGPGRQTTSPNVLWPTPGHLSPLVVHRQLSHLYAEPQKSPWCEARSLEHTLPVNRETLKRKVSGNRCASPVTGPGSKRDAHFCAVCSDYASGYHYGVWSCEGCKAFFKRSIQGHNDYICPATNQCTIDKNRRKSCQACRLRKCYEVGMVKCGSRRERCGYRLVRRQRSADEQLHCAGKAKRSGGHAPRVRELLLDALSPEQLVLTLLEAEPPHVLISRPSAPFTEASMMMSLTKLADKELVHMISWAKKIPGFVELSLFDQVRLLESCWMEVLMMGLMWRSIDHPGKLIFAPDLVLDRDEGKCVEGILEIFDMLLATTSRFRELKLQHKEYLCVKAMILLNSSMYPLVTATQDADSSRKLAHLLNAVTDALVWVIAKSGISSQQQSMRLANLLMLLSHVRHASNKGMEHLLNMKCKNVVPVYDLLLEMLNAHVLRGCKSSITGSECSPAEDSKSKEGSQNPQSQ
As to `CC(=O)Oc1ccc(C(=O)O[C@H]2CC(C)=CC[C@@]3(C)CC[C@@](O)(C(C)C)[C@H]23)cc1`, the Activity is less than 1%.
